# In the library only some 1.9% were active in any assay of this set; here they are far more common.
# PLCb3 inh = PLC-beta3 (human) inhibition, primary screen; Q01970; Purified PLC-beta3, fluorogenic substrate, fluorescence; inhibition, % at 12.2 µM; 370,000 compounds, 0.18% hits; AID 720704; in the data active means inhibition above about 11%;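 further: 0% = median of compound wells on plate and 100% = full blocker control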
# PLCg1 inh = PLC-gamma1 (human) inhibition, primary screen. AID 720700. 370,000 compounds, 0.84% hits. purified PLC-gamma1, fluorogenic substrate, fluorescence. inhibition, % at 12.2 µM; in the data active means inhibition above about 9.5%
# Arrestin-AP2 inh = blocks beta-arrestin peptide binding to AP2 adaptin | 340,000 compounds, 0.31% hits | inhibition, % at 10 µM | FITC-arrestin peptide / GST-AP2 beads, flow cytometry; AP2 beta2 appendage carries R879A mutation;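 active means inhibition above a set limit, near 3 SD of compounds lacking own fluorescence, cut at about 54% in these data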;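 further: plate controls were DMSO wells for no effect and 5 µM unlabelled arrestin peptide for full effect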
#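 test system = AP2 appendage R879A on GSH beads | buffer or medium = PBS plus Tween 20 (0.05%) and BSA (0.1%) | incubation = 12 min plus 1 h, RT | detection = bead flow cytometry, FITC channel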
# procasp7 counter = counter-screen for procaspase-3 activators: activators of human procaspase-7 | recombinant procaspase-7, Ac-DEVD-pNA absorbance 405 nm; D23A/D198A/D206A triple mutant, cannot self-cleave; scale: DMSO 0, 5 µM enzyme 100 | activation, % at 8.5 µM | 330,000 compounds, 0.093% hits | AID 463210;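 active means percent activation above the screen-wide mean plus 3 SD, cut at about 25% in these data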
#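 System: Procaspase-7 triple mutant (PC-7 D3A); measure: % activation from two-timepoint absorbance difference, scaled to controls; times: 1 h compound preincubation, 2 h substrate cleavage, 25 °C; also added: Ac-DEVD-pNA substrate, 400 µM as added; measured by: Epi-absorbance of released pNA at 405 nm, two timepoints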
# procasp3 activ = activators of human procaspase-3. P42574. recombinant procaspase-3 D3A, Ac-DEVD-pNA absorbance 405 nm. activation, % at 8.5 µM. 330,000 compounds, 0.11% hits. AID 463141;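 active means activation above the mean of all tested compounds plus 3 SD, cut at about 21% in these data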;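 further: 0% = DMSO alone and 100% = DMSO wells spiked with extra 5 µM PC-3 D3A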
#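 assay system = Procaspase-3 D3A mutant | signal = absorbance at 405 nm, 0 and 120 min | times = 1 h preincubation plus 2 h reaction at 25 °C | repeats = single replicate | read-out = % activation between DMSO and enzyme-spiked controls | medium = Zinc-free HEPES saline buffer with Triton X-100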
# sPLA2-III inh = Inhibits HGIII-sPLA2 liposome hydrolysis, primary screen. Q9NZ20. QFRET BODIPY PC-A2 liposome hydrolysis, fluorescence. inhibition, % at 12.2 µM. 370,000 compounds, 0.56% hits;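 active means inhibition above mean plus 3 SD of compounds lying within the high and low control bounds, cut at about 19% in these data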;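 further: 0% = median of test compound wells and 100% = no enzyme DMSO wells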
# proCasp7 act trip = counter-screen: procaspase-7 (human) activation in triplicate; shares compounds with procasp3 activ; recombinant procaspase-7, Ac-DEVD-pNA absorbance; asp23/198/206-to-Ala mutant, cannot self-cleave; activation, % at 8.5 µM; 210 tested, under 10 active;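 active means mean activation above a set limit taken from an earlier procaspase-7 screen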;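 further: 0% = DMSO wells and 100% = DMSO plus 5 µM procaspase-7 enzyme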
# procasp3 conf = confirmation of human procaspase-3 activators. shares compounds with procasp3 activ. recombinant PC-3 D3A, Ac-DEVD-pNA absorbance 405 nm; 100% is higher-enzyme control. activation, % at 8.5 µM. 210 compounds, 10% hits;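 active means mean activation above a set limit carried over from the earlier primary screen, cut at about 22% in these data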
# Arr AP2 CP1 = blocks beta-arrestin peptide binding to human AP2; shares compounds with Arrestin-AP2 inh; GST-AP2 beads, FITC arrestin peptide binding, flow cytometry; GST-fused beta2-adaptin appendage, R879A mutant; inhibition, % at 10 µM; 1,300 compounds, 2% hits;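 active means inhibition above a set limit, roughly 3 SD of non-fluorescent compound noise, cut at about 38% in these data; inactive means inhibition at or below that limit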;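 further: loss of bead fluorescence from 50 nM FITC arrestin peptide bound to appendage; 0% = negative control wells and 100% = excess unlabelled arrestin peptide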
# GST-FITC bead = GST-GSH bead binding interference, counter-screen; inhibition, % at 10 µM; AID 588338; 1,300 compounds, 2% hits; GST-fluorescein binding to GSH beads, fluorescence; shares compounds with Arrestin-AP2 inh;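 active means inhibition above 50%, about 3 SD of the inhibition seen with non-fluorescent compounds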;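 further: fluorescein maleimide labelled GST captured on 4 micron glutathione beads; higher means more loss of bead fluorescence from quenching or blocked binding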
# Starred values were filed as active, the others as inactive; i = inactive; . = no result shown.
SMILES,PLCb3 inh,PLCg1 inh,Arrestin-AP2 inh,procasp7 counter,procasp3 activ,sPLA2-III inh,proCasp7 act trip,procasp3 conf,others
O=C1C2C(c3ccccc3)=NN(c3ccccc3)C2C(=O)N1c1ccccc1 (stereo not drawn),-184,-167,-6,25,23*,0,36*,47*,
COc1ccc(Cl)c(NC(=O)Nc2c(C)n(-c3ccccc3)c(=O)n2C)c1,1,-1,19,3,7,-3,.,.,
C=CCN(c1ccccc1)S(=O)(=O)c1cccc(C(=O)Oc2ccc3c(C)cc(=O)oc3c2)c1,i,i,-11,21,21*,16,-7,-7,
CSc1ccc(C=NNC(=O)c2cc(-c3ccc(Cl)cc3)n[nH]2)cc1,-21,-18,.,.,.,-2,.,.,
O=[N+]([O-])c1cccc(-c2ccc(CN3CCN(c4ccccc4)CC3)o2)c1,-4,-1,3,-4,23*,15,-4,2,
O=C(Nc1cc(S(=O)(=O)N2CCOCC2)ccc1N1CCOCC1)c1ccccc1F,-5,0,-10,-2,23*,6,2,3,
CN1/C(=C/C(=O)c2ccc(Cl)cc2)Sc2cc3c(cc21)OCO3,-31,-23,103*,11,40*,-3,-13,2,Arr AP2 CP1=-1;GST-FITC bead=-5
CN(C)CC(=O)N[C@@H]1C[C@@H]2O[C@@H](CO)CC[C@@H]2O[C@@H]1CCc1ccc(C#Cc2ccccc2)cc1,0,1,.,.,.,-35,.,.,
O=C(NCc1ccccc1F)c1ccc(S(=O)(=O)NCc2ccco2)cc1,-6,1,-19,.,.,-6,.,.,
COCCn1c(SCC(=O)N2CCCc3ccccc32)nc2ccccc2c1=O,0,8,3,-23,1,-2,.,.,
Cc1ccc(OCCC(=O)Nc2ccc3c(c2)OCO3)cc1,-4,1,7,3,-3,5,.,.,Arr AP2 CP1=1;GST-FITC bead=-6
N=C(N)SCc1ccccn1,-3,1,-6,-8,-6,-7,.,.,
O=c1oc2cc(O)ccc2cc1-c1ccccc1,i,i,-13,20,19,-10,.,.,
Cc1[nH]cnc1/C=N\NC(=O)c1cccc(S(=O)(=O)N(C)C)c1,-3,-1,.,.,.,9,.,.,
COc1ccccc1[C@@H]1C(c2cccc(C)c2)=NN(c2ccccc2)[C@H]1C(=O)N1CCOC1=O,-143,-94,18,18,24*,7,-22,-15,
Cn1c(N)nc2nc(CCc3ccccc3)c(=O)[nH]c2c1=O,-326,-227,-2,6,22*,4,-22,-14,
COc1ccc(S(=O)(=O)N2CCCCC2)cc1NC(=O)CCNC(=O)c1ccc(Cl)cc1,2,7,1,2,0,15,.,.,
CCC(=O)c1ccc(OCC(=O)c2ccc3c(c2)NC(=O)CO3)cc1,-8,0,-11,4,23*,7,4,4,

# High-throughput results from PubChem BioAssay.
